# Data reported in ChEMBL document CHEMBL2311390, “Synthesis and preliminary evaluation of pharmacological properties of some piperazine derivatives of xanthone” (Bioorg Med Chem, 2013).
# How the values were obtained:
# Rattus norvegicus [1] = experiment: Hypotensive activity in normotensive Wistar rat assessed as reduction of systolic blood pressure at 0.31 mg/kg, iv after 10 mins; format: functional, Artery
# How it was run: (§1)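 Male normotensive Wistar rats (170–350 g) anaesthetised with thiopental 75 mg/kg ip; right carotid artery cannulated with heparinised saline-filled polyethylene tubing for pressure recording. After a 5 min stabilisation, compound given into the caudal vein at 1 mL/kg. Systolic pressure is recorded at 0, 5, 10, 20, 30 and 60 min, and the data are reported as mean ± SEM of five to six animals, with one-way ANOVA.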
# Rattus norvegicus [2] = experiment: Hypotensive activity in normotensive Wistar rat assessed as reduction of systolic blood pressure at 0.16 mg/kg, iv after 60 mins; format: functional, Artery; how it was run: as §1
# Rattus norvegicus [3] = experiment: Hypotensive activity in normotensive Wistar rat assessed as reduction of systolic blood pressure at 0.16 mg/kg, iv after 30 mins; format: functional, Artery; how it was run: as §1
# Rattus norvegicus [4] = experiment: Hypotensive activity in normotensive Wistar rat assessed as reduction of diastolic blood pressure at 0.31 mg/kg, iv after 30 mins; format: functional, Artery
# How it was run: (§2)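 Male normotensive Wistar rats were anaesthetised with thiopental 75 mg/kg ip. The right carotid artery was cannulated with heparinised saline for pressure recording. After 5 min of stabilisation, compound was injected into the tail vein at 1 mL/kg. Systolic and diastolic pressure were followed up to 60 min. Data are means ± SEM of 5–6 rats, analysed by one-way ANOVA.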
# Rattus norvegicus [5] = experiment: Hypotensive activity in normotensive Wistar rat assessed as reduction of systolic blood pressure at 0.625 mg/kg, iv after 10 mins; format: functional, Artery; how it was run: as §1
# Rattus norvegicus [6] = experiment: Hypotensive activity in normotensive Wistar rat assessed as reduction of systolic blood pressure at 0.31 mg/kg, iv after 5 mins; format: functional, Artery; how it was run: as §1
# Rattus norvegicus [7] = experiment: Hypotensive activity in normotensive Wistar rat assessed as reduction of systolic blood pressure at 0.625 mg/kg, iv after 20 mins; format: functional, Artery; how it was run: as §1
# Rattus norvegicus [8] = experiment: Hypotensive activity in normotensive Wistar rat assessed as reduction of diastolic blood pressure at 0.31 mg/kg, iv after 10 mins; format: functional, Artery; how it was run: as §2
# Rattus norvegicus [9] = experiment: Hypotensive activity in normotensive Wistar rat assessed as reduction of diastolic blood pressure at 0.625 mg/kg, iv after 60 mins; format: functional, Artery; how it was run: as §2
# Rattus norvegicus [10] = experiment: Cardiotoxicity in Wistar rat assessed as hear beats per min at 10 mg/kg, iv after 10 mins by ECG analysis; format: toxicity, organism-based; design: dose 10 mg/kg, route intravenous; conditions: in vivo
# Rattus norvegicus [11] = experiment: Cardiotoxicity in Wistar rat assessed as PQ interval at 10 mg/kg, iv after 10 mins by ECG analysis; format: toxicity, organism-based; design: dose 10 mg/kg, route intravenous; conditions: in vivo
# Rattus norvegicus [12] = experiment: Cardiotoxicity in Wistar rat assessed as QT interval at 10 mg/kg, iv after 10 mins by ECG analysis; format: toxicity, organism-based; design: dose 10 mg/kg, route intravenous; conditions: in vivo
# Rattus norvegicus [13] = experiment: Cardiotoxicity in Wistar rat assessed as QRS interval at 10 mg/kg, iv after 10 mins by ECG analysis; format: toxicity, organism-based; design: dose 10 mg/kg, route intravenous; conditions: in vivo
# Rattus norvegicus [14] = experiment: Cardiotoxicity in Wistar rat assessed as QT interval at 5 mg/kg, iv after 5 mins by ECG analysis; format: toxicity, organism-based; design: dose 5 mg/kg, route intravenous; conditions: in vivo
# How it was run: (§3)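 Male normotensive Wistar rats, 170–350 g, six per group. Compound given iv at a constant volume of 1 mL/kg. ECG was recorded just before dosing and at 1, 5 and 15 min after. PQ, QRS and QT intervals and heart rate were read from the trace. Groups were compared by one-way ANOVA.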
# Rattus norvegicus [15] = experiment: Cardiotoxicity in Wistar rat assessed as PQ interval at 5 mg/kg, iv after 5 mins by ECG analysis; format: toxicity, organism-based; design: dose 5 mg/kg, route intravenous; conditions: in vivo; how it was run: as §3
# Rattus norvegicus [16] = experiment: Cardiotoxicity in Wistar rat assessed as QRS interval at 5 mg/kg, iv after 15 mins by ECG analysis; format: toxicity, organism-based; design: dose 5 mg/kg, route intravenous; conditions: in vivo, 0.25 h; how it was run: as §3
# Rattus norvegicus [17] = experiment: Hypotensive activity in normotensive Wistar rat assessed as reduction of systolic blood pressure at 1.25 mg/kg, iv after 5 mins; format: functional, Artery; how it was run: as §1
smiles,measurement,setting,value
COc1ccccc1N1CCN(CCCOc2cccc3c(=O)c4ccccc4oc23)CC1.Cl,Activity,Rattus norvegicus [1],122.8 mmHg
same,Activity,Rattus norvegicus [2],108.2 mmHg
same,Activity,Rattus norvegicus [3],111.4 mmHg
same,Activity,Rattus norvegicus [4],103.3 mmHg
same,Activity,Rattus norvegicus [5],125.5 mmHg
same,Activity,Rattus norvegicus [6],122 mmHg
same,Activity,Rattus norvegicus [7],129.5 mmHg
same,Activity,Rattus norvegicus [8],107.7 mmHg
same,Activity,Rattus norvegicus [9],112 mmHg
Cl.Cl.Cl.O=c1c2ccc(Cl)cc2oc2c(OCC(O)CN3CCN(Cc4ccccc4)CC3)cccc12 (racemic),Activity,Rattus norvegicus [10],285 bpm
same,Activity,Rattus norvegicus [11],41.1 ms
same,Activity,Rattus norvegicus [12],72.8 ms
same,Activity,Rattus norvegicus [13],19.6 ms
Cl.Cl.O=c1c2ccccc2oc2c(OCC(O)CN3CCN(C/C=C/c4ccccc4)CC3)cccc12 (racemic),Activity,Rattus norvegicus [14],76.4 ms
same,Activity,Rattus norvegicus [15],41.5 ms
same,Activity,Rattus norvegicus [16],24 ms
Cl.Cl.Cl.O=c1c2ccc(Cl)cc2oc2c(OCC(O)CN3CCN(C/C=C/c4ccccc4)CC3)cccc12 (racemic),Activity,Rattus norvegicus [14],73.6 ms
same,Activity,Rattus norvegicus [15],45.7 ms
same,Activity,Rattus norvegicus [16],20.3 ms
COc1ccccc1N1CCN(CC(O)COc2cccc3c(=O)c4ccccc4oc23)CC1.Cl (racemic),Activity,Rattus norvegicus [1],121.8 mmHg
same,Activity,Rattus norvegicus [2],115.2 mmHg
same,Activity,Rattus norvegicus [3],115.7 mmHg
same,Activity,Rattus norvegicus [4],100.6 mmHg
same,Activity,Rattus norvegicus [6],122.8 mmHg
same,Activity,Rattus norvegicus [8],103 mmHg
COc1ccccc1N1CCN(CC(COc2cccc3c(=O)c4ccccc4oc23)OC(C)=O)CC1.Cl (racemic),Activity,Rattus norvegicus [5],123.8 mmHg
same,Activity,Rattus norvegicus [17],119 mmHg
same,Activity,Rattus norvegicus [7],122.2 mmHg
same,Activity,Rattus norvegicus [9],92 mmHg
Cl.Cl.Cl.O=c1c2ccc(Cl)cc2oc2c(OCC(O)CN3CCN(CCOc4ccccc4)CC3)cccc12 (racemic),Activity,Rattus norvegicus [10],242.43 bpm
same,Activity,Rattus norvegicus [11],33.6 ms
same,Activity,Rattus norvegicus [12],50.48 ms
same,Activity,Rattus norvegicus [13],20.32 ms
same,Activity,Rattus norvegicus [17],117.2 mmHg
